bovine MsrA act: activates bovine MsrA enzyme; 360,000 tested, 0.3% active; activation, % at 10.6 µM; purified bovine MsrA, absorbance read-out; AID 602163; in the data active means activation above about 7.5%;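 further: 0% = vehicle and 100% = reference activator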
MsrA inhibitor: inhibitors of bovine MsrA | purified bovine MsrA, absorbance read-out | inhibition, % at 15.5 µM | 360,000 tested, 0.75% active | AID 651718; in the data active means inhibition above about 4.5%;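 further: 0% = vehicle wells with enzyme and 100% = reference inhibitor wells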
TbMetRS inhib: blocks T. brucei methionyl-tRNA synthetase activity; purified T. brucei MetRS, ATP depletion, Kinase-Glo luminescence; inhibition, % at 11.9 µM; 360,000 tested, 0.4% active; AID 624268;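 active means inhibition above a per-plate cutoff of the control wells' mean inhibition plus 3 SD, cut at about 5.5% in these data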;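 further: 0% = DMSO wells median and 100% = median of wells with control inhibitor compound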
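Dosing: 11.9 µM single point; system: parasite MetRS enzyme; technique: luminescence of leftover ATP; times: 15 min enzyme-compound preincubation, 2 h reaction, 10 min detection, 25 °C; replicates: each compound tested once; read-out basis: percent inhibition relative to median high and low control wells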
proCasp3 act: activators of human procaspase-3; P42574; activation, % at 8.5 µM; recombinant procaspase-3 D3A, Ac-DEVD-pNA absorbance 405 nm; 330,000 tested, 0.11% active; AID 463141;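 active means activation above the mean of all tested compounds plus 3 SD, cut at about 21% in these data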;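 further: 0% = DMSO alone and 100% = DMSO wells spiked with extra 5 µM PC-3 D3A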
Target sequence (P42574 whole entry D9A/D28A/D175A): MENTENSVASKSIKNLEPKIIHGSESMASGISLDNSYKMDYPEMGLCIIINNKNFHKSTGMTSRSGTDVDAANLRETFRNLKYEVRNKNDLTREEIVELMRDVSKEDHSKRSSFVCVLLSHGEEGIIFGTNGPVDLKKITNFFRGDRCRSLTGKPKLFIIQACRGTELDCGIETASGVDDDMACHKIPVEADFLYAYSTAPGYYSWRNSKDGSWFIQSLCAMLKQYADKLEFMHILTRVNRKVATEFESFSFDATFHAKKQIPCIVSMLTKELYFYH
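Assay system: Procaspase-3 D3A mutant, all three cleavage aspartates alanine. Buffer or medium: Zinc-free HEPES saline buffer with Triton X-100. Times: 1 h compound preincubation, 2 h substrate hydrolysis at 25 °C. Measured by: 405 nm absorbance of p-nitroaniline, reads at 0 and 120 min. Read-out basis: percent activation relative to control range. Replicates: singlicate.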
procasp7 counter: counter-screen: procaspase-7 (human) activation. P55210. recombinant procaspase-7, Ac-DEVD-pNA absorbance 405 nm; D23A/D198A/D206A triple mutant, cannot self-cleave; scale: DMSO 0, 5 µM enzyme 100. activation, % at 8.5 µM. 330,000 tested, 0.093% active. AID 463210;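 active means percent activation above the screen-wide mean plus 3 SD, cut at about 25% in these data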
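Assay system: Uncleavable procaspase-7 mutant enzyme; Input: 2 µM procaspase-7 mutant as dispensed; Also added: DEVD-pNA substrate; Medium: Zinc-free HEPES pH 7.4 with 300 mM NaCl, 0.01% Triton X-100; Timing: 1 h compound preincubation, 2 h substrate cleavage, 25 °C; Measured by: Epi-absorbance of released pNA at 405 nm, two timepoints.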
TbMetRS confirm: Trypanosoma brucei MetRS inhibition confirmed; shares compounds with TbMetRS inhib; T. brucei MetRS enzyme, luminescence (ATP depletion); inhibition, % at 11.9 µM; 1,400 tested, 93% active; in the data active means inhibition above about 7%
Jurkat tox: counter-screen for T. brucei MetRS inhibitors: Jurkat cell cytotoxicity. shares compounds with TbMetRS inhib. AID 624413. inhibition, % at 8.3 µM. Jurkat cells viability, ATP luminescence. 1,400 tested, 12% active; in the data active means inhibition above about 15%;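 further: 0% = vehicle and 100% = reference inhibitor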
Tb MetRS inh FP: orthogonal test for Trypanosoma brucei MetRS inhibitors | AID 651607 | purified T. brucei MetRS, fluorescence polarization | 1,400 tested, 44% active | inhibition, % at 11.9 µM | shares compounds with TbMetRS inhib; in the data active means inhibition above about 17%;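 further: 0% = vehicle wells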
* = called active by the depositor; . = not tested or not shown. A selection: hits, their analogues and other compounds. The true share with any hit is near 1.5%.

SMILES	bovine MsrA act	MsrA inhibitor	TbMetRS inhib	proCasp3 act	procasp7 counter	TbMetRS confirm	Jurkat tox	Tb MetRS inh FP
FC(F)(F)c1cccc(CNC(=S)Nc2ccccc2)c1	-9	0	15*	0	-4	29*	1	9
COc1ccc(CN2C[C@@]3(O)CC[C@@H](O)[C@@H](OC)[C@@H]3[C@@](C)(O)[C@@H]2CC=C(C)C)cc1	.	0	.	.	.	.	.	.
COc1ccc2c(c1)C(NC(=O)C(F)(F)F)CC21CCCCC1 (centres undefined)	.	0	.	.	.	.	.	.
O=C(CN(Cc1ccccc1)C(=O)CCC(=O)Nc1ccccn1)NCc1ccc(F)cc1	-1	1	-1	3	-8	.	.	.
c1ccc(CCNc2ccnc3cc4ccccc4cc23)cc1	-1	1	84*	.	.	92*	81*	83*
CC(C(=O)Nc1cccc([N+](=O)[O-])c1)[n+]1ccccc1 (centres undefined)	-4	-1	1	11	9	.	.	.
COC1=CC(=O)OC(c2cccc(C#N)c2)C1 (centres undefined)	.	-1	-1	.	.	.	.	.
COc1ccc(N(C(=O)c2cccnc2)S(=O)(=O)c2ccc3c4c(cccc24)C(=O)N3C)cc1	-1	0	0	-6	-12	.	.	.
CC(Oc1ccc2c(-c3ccccc3)cc(=O)oc2c1)C(=O)NC(Cc1c[nH]c2ccc(O)cc12)C(=O)O (centres undefined)	-4	2	7.4*	7	3	17*	-4	7
C[C@H](CO)N1C[C@H](C)[C@@H](CN(C)S(=O)(=O)c2ccccc2)Oc2c(NC(=O)Nc3ccccc3)cccc2C1=O	-1	0	16*	-2	3	35*	-3	10
COc1cc(/C=C/C(=O)OCC(=O)c2c[nH]c3ccccc23)ccc1OC(F)F	-3	0	6.3*	3	9	13*	-1	36*
COC(=O)C1=C(C)N(C)C(=NCc2cccc(C(F)(F)F)c2)NC1c1cccc(F)c1 (centres undefined)	.	-1	.	.	.	.	.	.
COc1ccc2[nH]c(=O)c(CN(C(C)=O)C3CCCCC3)cc2c1	-13	0	9.6*	3	8	15*	3	11
O=C(Cn1cnc2ccccc21)Nc1cccc([N+](=O)[O-])c1	-1	0	81*	1	2	95*	6	71*
CCO[C@@H]1OC(C(=O)NCc2nc3ccccc3[nH]2)=C[C@H](c2ccc(C(F)(F)F)cc2)[C@H]1CCCO	0	0	33*	-5	0	61*	3	38*
CCOc1ccc(/C=C2\SC(=S)N(NS(=O)(=O)c3ccccc3)C2=O)cc1OC	-6	2	0	-7	-10	.	.	.
O=C(NNC(=O)c1ccc(-n2cncn2)c([N+](=O)[O-])c1)c1ccc(Cl)cc1	-13	2	60*	1	5	82*	1	65*
CCOC(=O)C1(C(C)(C)CC)CC(CSc2nc3ccccc3[nH]2)OC1=O (centres undefined)	2	0	5.7*	1	-5	15*	8	8
Cc1ccc(C(CNC(=O)Nc2ccc(Cl)cc2)N2CCN(C)CC2)cc1 (centres undefined)	-4	0	8.1*	9	0	30*	10	10
COc1c(Cl)cc(Cl)cc1CNc1ccc(S(N)(=O)=O)cc1	-4	1	16*	-5	-7	25*	17*	12
Cc1cc(Br)cn2c(Cc3ccccc3C(F)(F)F)c(-c3ccc(F)cc3)nc12	.	0	.	.	.	.	.	.
Cc1ccc(S(=O)(=O)N(CC(=O)N2CCCCCC2)c2ccccc2)cc1	-10	-1	0	2	0	.	.	.
O=C(Cn1cc([N+](=O)[O-])ccc1=O)NCc1ccc(Cl)cc1Cl	-3	0	9.1*	5	4	26*	6	14
Cc1c(Cc2ccccc2)sc(/N=C/c2ccc3ccccc3c2)c1C(N)=O	-2	.	0	-5	-11	.	.	.

Screens: PubChem BioAssay, The Scripps Research Institute Molecular Screening Center
